Test results from the RNAGym collection of RNA variant scans (doi:10.1126/science.aae0568).
Variants at the floor of the assay were thinned out.

B1: tRNA (parent)
chain: GUUCCGUUGGCGUAAUGGUAACGCGUCUCCCUCCUAAGGAGAAGACUGCGGGUUCGAGUCCCGUACGGAACG

Variants of: B1
Assay: yeast fitness relative to wild type (ratio to wild type); higher = fitter; tRNA-Arg(CCU), competitive growth, 37 C, YPD
In short: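 The tRNA-Arg(CCU) gene variants were made by chemical synthesis with a 3% per-site mutation rate at 69 sites and inserted at the native genomic locus of Saccharomyces cerevisiae. After pooling, the strains were competed in YPD at 37°C for 24 hours in six parallel replicates. Gene amplicons from the start population and each end population were read by 100-nucleotide paired-end sequencing, and Darwinian fitness relative to wild type was taken from genotype frequency changes. Genotypes needed ≥ 100 starting reads, and estimates < 0.5 were set to 0.5.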

Variant | yeast fitness
U7G U8C A70U | 0.588
U2C U26C | 0.947
G9A C24G A37C A70U | ≤ 0.5
C5G A36C A42G C55U C62G A69U | ≤ 0.5
C24G C27G C62A | 0.622
G9C A15G C49A | 0.601
C29G U32A U47C C62A | ≤ 0.5
G18A C30U C60G | ≤ 0.5
C4U A65C | 0.873
U32C G38C A69U | 0.531
C5U C24U A40G | 0.637
C4G C29A C34U A36U G50A | 0.568
U8C A36U G50C | ≤ 0.5
U59A A70C | 0.741
C22A U26A C66U | 0.582
A14G A65U | 0.737
C11G C24U U28C A42G C60U C62G | ≤ 0.5
C22G A45G C49U A70U | ≤ 0.5
G6C C30U U59G C61A | 0.575
U8C C27U C34G C60A | 0.503
U3A C5U C31A A45C C46G G52C | ≤ 0.5
A15G U35C A36G A37G C61G G67C | ≤ 0.5
G25A C31A G44C | 0.597
C24U C29U C46U | 0.554

Variant | yeast fitness
G10A G39A | 0.784
A15C C34G A37U C46G A69U | ≤ 0.5
G9C C24U G48C G51A | ≤ 0.5
U32C C34U U53A G68C | 0.537
A20C C49U U59C | 0.588
C4A U26C C27G C33G A37U G41A A57G C62G | ≤ 0.5
G6A C24U C49U C61G C66U A69U | ≤ 0.5
A15G G56A A65C | 0.619
A14G G18A C22G C49A | ≤ 0.5
C4G G12A G38C C66U | ≤ 0.5
U28C U47A C49U G63C | 0.683
C33U A43U C49G G50C C61U | ≤ 0.5
G9A C27G C34A C46G C55A | 0.508
G18C G50A | 0.609
G12A G38C | 0.869
U8C G25C C31U A69C | ≤ 0.5
U47C A65C C66G | ≤ 0.5
G41C G48C A69U | 0.558
C4G A14U A20G A21C | 0.55
G10C C22A C24G G68C | ≤ 0.5
G12C C24U U64G | ≤ 0.5
C27U A40G G44A C62A | 0.51
C24A A42C | 0.713
U3C A57C U64A | ≤ 0.5

Variant | yeast fitness
C29G U54G U59A | ≤ 0.5
U3C A14C G44C G50C U54C C55A | ≤ 0.5
U3G C4A A40U C66A A69C | ≤ 0.5
C5G G25A U54G C55U A70C | ≤ 0.5
C33A A43U C49A | 0.591
U16C G18A U28A C31A U32A A57G G67A | 0.962
C30A G50C | 0.594
U32A G58C C66A | ≤ 0.5
C22G U26A C29G A70U | 0.591
A57C U64G | 0.512
C31U A57G C66U | 0.583
U13G C30U C55A | ≤ 0.5
A36U C55U | 0.658
G17C C34U C61U | 0.55
G50A G63A | 0.943
A15U A20C U32G A65C | 0.537
U16C U32C C49A | 0.617
G38C C60U G63C A65G | ≤ 0.5
G6C C30A A45G C55G A57U C62G U64C | ≤ 0.5
G41C A43C | 0.731
C11U U59A | 0.757
C5A A14U C31G G63A | ≤ 0.5
A14C G44C | 0.577
U7A G12A G18U C31U C49G | ≤ 0.5

Variant | yeast fitness
A36U G38C A43G G68C | ≤ 0.5
U2A U32A A37U A43G | ≤ 0.5
C22A C27U | 0.976
C30A A40C A43G C49G G63C | ≤ 0.5
G6A C29U C31U C33G U35C | ≤ 0.5
C4U C22G A57U G63C | ≤ 0.5
A21C C22U G38C A40C C62A | 0.559
G9A G25C | 0.931
G44A A45G G51C | ≤ 0.5
C4G U26A C27U A43G C55U C66U | ≤ 0.5
U47A G48A A70U | 0.748
U7G C22G U28A C31G C55A G68C | ≤ 0.5
U16G A40U C62G | 0.566
G10C C22A C60G C61U G63A | ≤ 0.5
A42G U64A | 0.724
G41A G67U G68C | 0.507
C5U U28G C62U A65G | ≤ 0.5
A14C G68C | 0.687
A21U C29U G48A U54C | ≤ 0.5
C27G A42G A57G U59G | ≤ 0.5
G6A U13G G50C | 0.538
G17C A42C C66U | ≤ 0.5
G10A U16A A21C | 1
C5U A37G | 0.795

Variant | yeast fitness
G9A C55G A69C | 0.611
U13A G23C C27G C49U U53C C61A G68A | ≤ 0.5
A15G C46G C61G A65G | 0.756
A15U U32A G50A G51A G56C C61G | 0.538
A14G | 0.796
C4A C34G A70G | ≤ 0.5
A14C C31U A69U | ≤ 0.5
C11U G17C A21U G56A | ≤ 0.5
U13A G50A | 0.806
A21G C34G A40G | 0.572
G38C U59C | 0.711
G6A A14C | 0.674
U54C C66U | 0.767
A37U U64A | 0.642
C5A A36C | 0.608
U8A G18C C24A U32C G52C G56A | ≤ 0.5
C11A A20G C22G C49G G68C A69C | ≤ 0.5
G10C C11G C31U U35C U54A | ≤ 0.5
A20U G68A | 0.843
U16A G39A A42G C55A C62A | ≤ 0.5
G9A G12U A14U U53A U54C | ≤ 0.5
G25C A40C G63A | 0.69
A14C A57C C62U | ≤ 0.5
A15U C24A C34G G39U A65G | 0.651

Variant | yeast fitness
C24A U26A C55A C66U | ≤ 0.5
U3C G25C G38A A42C G52A C62U | ≤ 0.5
C4A C22G C55G G63C | ≤ 0.5
U13A A21C U35C G39A A42C A43G C46U | 0.63
A15C A57C | ≤ 0.5
A43C G48A G58C | 0.689
C4A U8G A69U | ≤ 0.5
C5U C33U A65G | 0.63
C5U C22U C33U C49U C62G | ≤ 0.5
U2A U8C U13C A42C | ≤ 0.5
C61U A65U | 0.724
C4U G6A U8G C31U G63A | ≤ 0.5
C46U U59C | 1.03
C11G G12A C60U A70G | ≤ 0.5
C5G U13G C29U A40G G68A A70C | ≤ 0.5
C22U C29G A36U G41C A45C C49U U54C C61U | ≤ 0.5
U3C G41A A65C | 0.51
U2G C61G | 0.556
A15C G50A C55U C61G | 0.804
C4A G17U C46A | 0.645
G23C U28G A42C G52C | ≤ 0.5
U2C U7A A37G A42U G48C C55U C66G | ≤ 0.5
U28G G51C C55G | ≤ 0.5
G44C U54C C60A | ≤ 0.5

Variant | yeast fitness
G23A C31U A57U | ≤ 0.5
U3G U8A C31A G52A | ≤ 0.5
U7A G17C C24G C29A G58C A69C | ≤ 0.5
C33G U35G A37C A43C G44A U64C | ≤ 0.5
G6A G17C C31A A36U G56A | 0.632
U16A C29G | 0.669
G23C G68U | 0.64
U16G C29G C46U G51C C55G | ≤ 0.5
U16G C22A C61A | ≤ 0.5
U13C C22G A36U C62U C66U A69C | ≤ 0.5
C4U U8A C33U A36U A65C | ≤ 0.5
C30U G38C U59A | ≤ 0.5
C4U A45C | 0.939
C4G A15G | 0.732
G18A U26C | 0.648
C4A G51C | 0.547
A36C C49U C55U | 0.643
G12A G41U | 0.819
C5A A57U G68U A70G | 0.541
G12A C22G C29G C30U A36U U47C | 0.571
G48A C49U G63C | 0.633
C5G G48A A70U | 0.803
U3G G48A U53G | ≤ 0.5
